High-throughput results from PubChem.
Compounds with a hit are over-represented: about 2.1% of the library has one in this group of screens.
Arbovirus anti = antivirals against arbovirus infection, primary screen, cell-based, full library, 10K replicate subset; actives 0.37% (n = 200,000); inhibition, % at 10 µM; arbovirus infection cell-based antiviral screen; in the data active = inhibition above about 30%
Insulin prom inh = inhibitors of insulin promoter-driven GFP, primary screen, imaging, TRM-6 cells, eGFP reporter, cell count; reporter expression induced with tamoxifen; inhibition, % at 2 µM; actives 0.9% (n = 130,000);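 active = inhibition above the mean plus 3 SD, with well images judged a real hit on visual review, cut at about 60% in these data, passing the limit was not always enough; inconclusive = inhibition over the cutoff but images rejected on review; inactive = inhibition not above the cutoff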
RBBP9 inh = human RBBP9 inhibitors, primary screen, biochemical, fluorescence polarization, FP-Rh probe, HTS. Serine hydrolase RBBP9 (Homo sapiens), O75884. recombinant RBBP9. inhibition, % at 7.94 µM. actives 0.2% (n = 220,000). AID 1515, 2009;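 active = inhibition above the campaign mean of all tested compounds plus 3 SD, cut at about 14% in these data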
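system = RBBP9 protein | input = RBBP9 at 2.5 µM in dispensed solution, before mixing | measured by = fluorescence polarization (mP), excitation 525 nm, emission 598 nm | incubation = enzyme-compound preincubation 30 min, then probe labeling 45 min, 25 °C | buffer or medium = Tris-NaCl-Pluronic buffer, pH 8.0 | compound = single dose 7.94 µM | also added = FP-Rh probe, 375 nM dispensing solution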
Insulin prom up = insulin promoter activators in MIN6 cells, imaging, high-content screening, mouse beta cells; AID 1625, 2009; MIN6 insulin promoter-GFP reporter; active compounds read high; z-score at 5 µM; actives 0.3% (n = 190,000);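 active = z-score above 3 at 5 µM with at least 500 cells counted in the well; inconclusive = wells under 500 cells, flagged as cytotoxic or low count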
PKD1 kinase inh = inhibitors of human PKD1 kinase, biochemical, fluorescence polarization; Serine/threonine-protein kinase D1 (Homo sapiens), Q15139; PKD1 kinase fluorescence polarization assay; inhibition, % (test concentration not listed); actives 0.056% (n = 200,000); AID 797, 2007; in the data active = inhibition above about 50%
Target sequence (Q15139 whole entry, looked up): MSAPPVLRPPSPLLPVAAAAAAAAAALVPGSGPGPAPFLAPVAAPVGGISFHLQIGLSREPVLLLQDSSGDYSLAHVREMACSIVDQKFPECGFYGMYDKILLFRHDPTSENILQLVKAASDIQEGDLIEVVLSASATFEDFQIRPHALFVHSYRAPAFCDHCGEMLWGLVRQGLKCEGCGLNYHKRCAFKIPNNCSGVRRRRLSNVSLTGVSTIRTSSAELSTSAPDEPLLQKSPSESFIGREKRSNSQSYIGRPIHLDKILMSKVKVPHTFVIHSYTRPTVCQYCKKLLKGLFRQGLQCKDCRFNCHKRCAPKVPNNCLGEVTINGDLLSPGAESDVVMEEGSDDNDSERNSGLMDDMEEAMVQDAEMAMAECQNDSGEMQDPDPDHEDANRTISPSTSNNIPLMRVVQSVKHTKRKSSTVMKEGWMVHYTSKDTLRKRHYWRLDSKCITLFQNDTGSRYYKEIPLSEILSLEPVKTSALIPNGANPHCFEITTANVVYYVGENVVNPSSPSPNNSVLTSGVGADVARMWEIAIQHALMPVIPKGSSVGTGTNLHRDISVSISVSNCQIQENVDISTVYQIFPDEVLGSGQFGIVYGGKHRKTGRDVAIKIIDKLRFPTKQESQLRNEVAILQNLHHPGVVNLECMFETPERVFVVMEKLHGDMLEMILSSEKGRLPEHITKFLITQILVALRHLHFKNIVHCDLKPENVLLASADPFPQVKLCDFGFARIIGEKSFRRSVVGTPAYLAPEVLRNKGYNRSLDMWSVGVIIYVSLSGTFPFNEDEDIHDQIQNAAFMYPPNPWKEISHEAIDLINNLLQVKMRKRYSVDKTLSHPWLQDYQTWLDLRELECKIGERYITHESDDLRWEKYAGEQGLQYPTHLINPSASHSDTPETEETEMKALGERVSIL
Autophagy mod = autophagy modulators in MEF cells, primary screen, imaging, high-content, MEF GFP-LC3; AID 463193, 2010; actives 0.98% (n = 190,000); calls only at 10 µM (by protocol); MEF GFP-LC3 puncta imaging; test concentration mostly 10 µM;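 active = percentage of spot-positive cells more than 3 SD above its plate mean, without a fluorescence outlier flag or 80% toxicity; inconclusive = no clear call, values can overlap the other calls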
Numbers stand for hits; – = inactive; ? = inconclusive; · = no result given; + = active, no number.

SMILES	Arbovirus anti	Insulin prom inh	RBBP9 inh	Insulin prom up	PKD1 kinase inh	Autophagy mod
Cc1ccccc1-c1nnc(NC(=O)CSc2nc3ccccc3s2)s1	–	–	–	–	–	–
CCCCC(=O)N/C(N)=N/c1nc2ccccc2o1	·	·	–	–	·	·
O=C(O)CC/C(=C\c1ccccc1[N+](=O)[O-])c1nc2ccccc2s1	–	–	–	–	–	–
Cc1ccc(C(C(=O)NCc2ccccc2)N(Cc2cccs2)C(=O)c2ccc3c(c2)OCCO3)cc1 (stereo not given)	–	–	–	–	–	+
COC1CCN(Cc2cn(Cc3ccccc3)nc2-c2cc3ccccc3o2)CC1	–	·	–	–	–	+
CCOc1cc(C2NC(=O)NC(c3ccccc3)=C2C(C)=O)ccc1OC(C)=O (stereo not given)	–	·	–	·	–	–
CCCc1c(C)[nH]c2ccccc2c1=O	–	71	–	–	–	–
Cc1cccc(-n2nnc(C(=O)NCc3ccc4c(c3)OCO4)c2N)c1	–	·	–	·	–	–
CCCCOc1ccccc1NC(=O)c1ccco1	–	–	–	–	–	–
Cc1ccc(-c2nn(-c3ccccc3)cc2CN(C)C(=O)CCC(=O)O)cc1C	–	–	–	–	–	–
Oc1ccccc1CN1CCC(C(O)(c2ccccc2)c2ccccc2)CC1	–	–	–	–	–	–
O=C(COc1cccc(F)c1)N1c2ccccc2Sc2ccccc21	–	78.6	–	–	–	–
CCc1ccc(OCC(=O)N(C)CCC#N)c(Br)c1	–	–	–	–	–	–
O=C(Nn1c(-c2ccncc2)nc2ccccc2c1=O)c1ccc(Br)cc1	–	–	–	–	–	–
Nc1c(C(=O)Nc2ccc(S(=O)(=O)N3CCCC3)cc2)sc2nc3ccc(OC(F)(F)F)cc3cc12	–	–	–	–	–	+
Cc1nc2c(Cl)cc(Cl)cc2[nH]1	–	73	–	–	–	–
CN(CC(=O)Nc1cccc(S(=O)(=O)NC2=NCCCCC2)c1)Cc1ccc(C(C)(C)C)cc1	–	·	–	–	–	–
COc1ccc2cc3cc(C(=O)NCc4ccccn4)oc3nc2c1	–	–	–	3.3	–	–
COCCNC(=S)N(Cc1cc2cc(C)ccc2n2nnnc12)C1CCCC1	–	·	–	–	–	–
COc1ccc(OC)c(-c2c(C#N)c(N)nc3c2c(=O)nc2sccn23)c1	–	–	–	–	–	+
NC(=O)CSC1=Nc2ccccc2C2=NC(c3ccccc3)C(=O)N12 (stereo not given)	–	78.6	–	–	–	–
CCC(=O)NC(c1cccs1)c1cc(Cl)c2cccnc2c1O (stereo not given)	–	·	–	–	–	+
CC1CC(=O)c2c(cc3c(-c4c(O)cc(O)c5c(O)c6c(cc45)OC(C)CC6=O)c(O)cc(O)c3c2O)O1 (stereo not given)	–	·	25.6	–	–	–
O=C(NCc1ccco1)c1cccc(NC(=O)c2ccco2)c1	–	–	–	–	–	–
CCc1ccc(OCC2c3cc(OC)c(OC)cc3CCN2C(=S)NCCOC)cc1 (stereo not given)	–	·	–	–	–	–
SMILES	Arbovirus anti	Insulin prom inh	RBBP9 inh	Insulin prom up	PKD1 kinase inh	Autophagy mod
Cc1ccc(NC2c3ncccc3C(=O)N2C2CCCCC2)cc1C (stereo not given)	39.6	–	–	–	–	–
COCC(=O)n1nc(-c2ccccc2)nc1NCc1cccs1	–	·	–	–	–	–
COc1ccc(CN(C(=S)Nc2ccccc2)C2CC(=O)N(c3ccc(F)cc3)C2=O)cc1 (stereo not given)	–	–	–	–	–	–
C=CCNCC(=O)N1N=C(c2ccc3ccccc3c2)CC1c1ccc(OC)cc1 (stereo not given)	–	–	–	–	–	+
COc1ccc2cc3cc(C(=O)Nc4ccccc4N4CCN(C)CC4)oc3nc2c1	–	–	–	–	–	+
O=C(CCCOc1ccccc1)Nc1cccc([N+](=O)[O-])c1	–	77	–	–	–	–
CCOC(=O)/C(=N\Nc1cccc(Cl)c1)Sc1nnc(-c2ccc(OC)cc2)n1C	–	–	–	–	–	–
CCC/S(C)=N/S(=O)(=O)c1ccc(C)cc1 (stereo not given)	–	–	–	–	–	–
Cn1cccc1Cc1nnc(SCC(=O)Nc2ccccc2)n1-c1ccc(F)cc1	–	·	–	–	–	–
COc1ccc2nc(SCC(=O)Nc3c(C)cccc3C)[nH]c2c1	–	–	–	3.3	–	–
COc1ccc(O)c(-c2cc(-c3cccc(Br)c3)n[nH]2)c1	–	·	–	–	–	–
Cc1ccc2[nH]c(-c3ccccc3)c(CN(C)C)c(=O)c2c1	–	–	–	4.2	–	–
CC(C)(C)c1ccc(C(=O)c2c[nH]c(C(=O)O)c2)cc1	–	·	–	–	–	–
O=C(OCn1ncc(Cl)c(Cl)c1=O)c1ccc(F)cc1	–	–	–	·	–	–
O=C(CC1(O)C(=O)N(CCc2ccccc2)c2ccccc21)c1ccccn1 (stereo not given)	–	·	–	–	–	–
Cc1nn(Cc2c(Cl)cccc2Cl)c(C)c1NC(=O)c1cnn2c(C(F)F)cc(-c3ccccc3)nc12	–	·	–	–	–	–
Cc1cc(=O)oc2cc(NC(=O)c3cc4ccccc4o3)ccc12	–	–	–	·	–	+
O=c1cc2oc3cc(O)c(O)cc3c(-c3ccccc3O)c-2cc1O	·	·	–	15	·	·
CC(Sc1ccccc1)C(=O)NN=C1CCCCCCC1 (stereo not given)	–	·	–	–	–	–
COc1ccc(NC(=O)c2ccco2)cc1NC(=O)c1ccc(Br)o1	–	73.0	–	–	–	–
COC(=O)CNC(=O)C(Cc1c[nH]c2ccccc12)NC(=O)OC(C)(C)C (stereo not given)	–	·	–	·	–	–
O=C(Nc1nc2ccccc2n1Cc1ccccc1)c1ccco1	–	–	–	–	–	–
c1ccc(-c2csc(-n3cnnn3)n2)cc1	–	–	–	3.1	–	–
CCOC(=O)CN1CC23C=CC(O2)C(C(=O)Nc2cc(OC)ccc2OC)C3C1=O (stereo not given)	–	·	–	4.17	–	–
CCC1CN(C(=O)Nc2ccc(C)cc2)c2cc(C)ccc2O1 (stereo not given)	–	–	–	·	–	+
Cc1ccc(-c2cc(C(F)F)nc(N3CCC(C)CC3)n2)cc1	–	–	–	–	–	–
COc1ccc(-c2nc(C#N)c(N3CCOCC3)o2)cc1OC	–	–	–	–	–	–
CCc1cccc(C)c1NC(=O)CN(C)Cc1ccc(Br)cc1	42.1	·	–	–	–	–
COc1cc2cc(C)c3nnc(SCC(=O)Nc4cc(C)on4)n3c2cc1OC	–	·	–	5.98	–	–
O=C(NCCN1C(=O)S/C(=C/c2cccnc2)C1=O)C1CC(=O)N(Cc2ccccc2)C1 (stereo not given)	30	–	–	–	–	–
